Structures are written as SMILES. pIC50: −log10 of the molar value.

Assay [1] is filed under the species Homo sapiens. Briefly: Selectivity index, ratio of IC50 for human FBPase N125A mutant expressed in Escherichia coli BL21 (DE3) to IC50 for human FBPase expressed in Escherichia coli BL21 (DE3). Summed up: (§1)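 IC50 values for each FBPase point mutant and for wild-type human FBPase came from the same malachite-green assay. The index is mutant IC50 divided by wild-type IC50.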

Assay [2] concerns the target T1, Fructose-1,6-bisphosphatase 1 (Homo sapiens, UniProt P09467).
T1 sequence (P09467 whole entry): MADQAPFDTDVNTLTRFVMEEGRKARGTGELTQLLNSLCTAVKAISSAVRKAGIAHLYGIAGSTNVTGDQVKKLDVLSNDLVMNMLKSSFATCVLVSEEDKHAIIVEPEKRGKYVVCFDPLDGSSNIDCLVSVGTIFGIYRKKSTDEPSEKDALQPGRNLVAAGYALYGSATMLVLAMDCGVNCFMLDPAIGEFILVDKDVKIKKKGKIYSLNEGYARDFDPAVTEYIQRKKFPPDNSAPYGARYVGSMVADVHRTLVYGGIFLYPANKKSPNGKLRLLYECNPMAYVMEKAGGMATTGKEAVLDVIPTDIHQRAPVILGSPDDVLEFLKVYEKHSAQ
Description: Inhibition of human FBPase expressed in Escherichia coli BL21 (DE3) using FBP as substrate incubated for 5 mins by malachite green dye based spectrophotometry.

The species named for assay [3] is Homo sapiens. Description: Selectivity index, ratio of IC50 for human FBPase C38S mutant expressed in Escherichia coli BL21 (DE3) to IC50 for human FBPase expressed in Escherichia coli BL21 (DE3). Summed up: as §1
The species named for assay [4] is Homo sapiens. Description: Selectivity index, ratio of IC50 for human FBPase C92S mutant expressed in Escherichia coli BL21 (DE3) to IC50 for human FBPase expressed in Escherichia coli BL21 (DE3). In short, it runs like this:
as §1

For assay [5], the species on record is Homo sapiens. Briefly: Selectivity index, ratio of IC50 for human FBPase C116S mutant expressed in Escherichia coli BL21 (DE3) to IC50 for human FBPase expressed in Escherichia coli BL21 (DE3). In short, it runs like this: as §1
Assay [6] is filed under the species Homo sapiens. Description: Selectivity index, ratio of IC50 for human FBPase C128S mutant expressed in Escherichia coli BL21 (DE3) to IC50 for human FBPase expressed in Escherichia coli BL21 (DE3). Summed up: as §1
For assay [7], the species on record is Homo sapiens. Briefly: Selectivity index, ratio of IC50 for human FBPase C179S mutant expressed in Escherichia coli BL21 (DE3) to IC50 for human FBPase expressed in Escherichia coli BL21 (DE3). In short, it runs like this:
as §1

For assay [8], the species on record is Homo sapiens. Briefly: Selectivity index, ratio of IC50 for human FBPase C183S mutant expressed in Escherichia coli BL21 (DE3) to IC50 for human FBPase expressed in Escherichia coli BL21 (DE3). Summed up: as §1
Assay [9] is filed under the species Homo sapiens. Briefly: Selectivity index, ratio of IC50 for human FBPase C281S mutant expressed in Escherichia coli BL21 (DE3) to IC50 for human FBPase expressed in Escherichia coli BL21 (DE3). In short, it runs like this:
as §1

The species entered for assay [10] is Homo sapiens. Description: Selectivity index, ratio of IC50 for human FBPase S124A mutant expressed in Escherichia coli BL21 (DE3) to IC50 for human FBPase expressed in Escherichia coli BL21 (DE3). Summed up:
as §1

The species entered for assay [11] is Homo sapiens. Briefly: Selectivity index, ratio of IC50 for human FBPase R243A mutant expressed in Escherichia coli BL21 (DE3) to IC50 for human FBPase expressed in Escherichia coli BL21 (DE3). In short, it runs like this:
as §1

Assay [12] is filed under the species Homo sapiens. Briefly: Selectivity index, ratio of IC50 for human FBPase R254A mutant expressed in Escherichia coli BL21 (DE3) to IC50 for human FBPase expressed in Escherichia coli BL21 (DE3). In short, it runs like this:
as §1

The species named for assay [13] is Homo sapiens. Briefly: Selectivity index, ratio of IC50 for human FBPase Y258A mutant expressed in Escherichia coli BL21 (DE3) to IC50 for human FBPase expressed in Escherichia coli BL21 (DE3). In short, it runs like this:
as §1

Assay [14] addresses Fructose-1,6-bisphosphatase 1 (Homo sapiens, UniProt P09467, C129S). Description: Inhibition of human FBPase C128S mutant expressed in Escherichia coli BL21 (DE3) using FBP as substrate incubated for 5 mins by malachite green dye based spectrophotometry. In short, it runs like this:
(§2)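 Recombinant human FBPase (wild type or point mutants) was expressed in E. coli BL21 (DE3), purified and stored in 50% glycerol at -20 °C. Reactions ran 5 min at 37 °C, and released phosphate was read by malachite green.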

Assay [15] deals with Fructose-1,6-bisphosphatase 1 (Homo sapiens, UniProt P09467, C39S). Briefly: Inhibition of human FBPase C38S mutant expressed in Escherichia coli BL21 (DE3) using FBP as substrate incubated for 5 mins by malachite green dye based spectrophotometry. Summed up: as §2
Fructose-1,6-bisphosphatase 1 (Homo sapiens, UniProt P09467, C39S), sequence (P09467 2-338 C39S limits assumed): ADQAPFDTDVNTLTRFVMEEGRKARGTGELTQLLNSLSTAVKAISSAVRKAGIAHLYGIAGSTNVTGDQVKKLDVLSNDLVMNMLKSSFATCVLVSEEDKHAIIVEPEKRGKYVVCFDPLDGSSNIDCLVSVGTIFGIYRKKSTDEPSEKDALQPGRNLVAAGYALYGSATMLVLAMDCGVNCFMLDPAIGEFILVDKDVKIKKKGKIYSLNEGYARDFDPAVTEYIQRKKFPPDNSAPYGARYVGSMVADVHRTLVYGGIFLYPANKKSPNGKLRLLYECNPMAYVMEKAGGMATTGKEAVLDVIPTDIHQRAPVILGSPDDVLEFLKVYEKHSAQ
Assay [16] has as its target Fructose-1,6-bisphosphatase 1 (Homo sapiens, UniProt P09467, C93S). Description: Inhibition of human FBPase C92S mutant expressed in Escherichia coli BL21 (DE3) using FBP as substrate incubated for 5 mins by malachite green dye based spectrophotometry. Summed up: as §2
For assay [17], the target named is Fructose-1,6-bisphosphatase 1 (Homo sapiens, UniProt P09467, C117S). Briefly: Inhibition of human FBPase C116S mutant expressed in Escherichia coli BL21 (DE3) using FBP as substrate incubated for 5 mins by malachite green dye based spectrophotometry. In short, it runs like this:
as §2

Assay [18] deals with Fructose-1,6-bisphosphatase 1 (Homo sapiens, UniProt P09467, C184S). Description: Inhibition of human FBPase C183S mutant expressed in Escherichia coli BL21 (DE3) using FBP as substrate incubated for 5 mins by malachite green dye based spectrophotometry. Summed up: as §2
Fructose-1,6-bisphosphatase 1 (Homo sapiens, UniProt P09467, C184S), sequence (P09467 2-338 C184S limits assumed): as the sequence (P09467 2-338 C39S limits assumed) above, with S38C, C183S counted along it
The target of assay [19] is Fructose-1,6-bisphosphatase 1 (Homo sapiens, UniProt P09467, C282S). Briefly: Inhibition of human FBPase C281S mutant expressed in Escherichia coli BL21 (DE3) using FBP as substrate incubated for 5 mins by malachite green dye based spectrophotometry. In short, it runs like this: as §2
Fructose-1,6-bisphosphatase 1 (Homo sapiens, UniProt P09467, C282S), sequence (P09467 2-338 C282S limits assumed): as the sequence (P09467 2-338 C39S limits assumed) above, with S38C, C281S counted along it
In assay [20] the target is Fructose-1,6-bisphosphatase 1 (Homo sapiens, UniProt P09467, S125A). Briefly: Inhibition of human FBPase S124A mutant expressed in Escherichia coli BL21 (DE3) using FBP as substrate incubated for 5 mins by malachite green dye based spectrophotometry. In short, it runs like this:
as §2

Assay [21] has as its target Fructose-1,6-bisphosphatase 1 (Homo sapiens, UniProt P09467, N126A). Description: Inhibition of human FBPase N125A mutant expressed in Escherichia coli BL21 (DE3) using FBP as substrate incubated for 5 mins by malachite green dye based spectrophotometry. In short, it runs like this: as §2
Assay [22] concerns the target Fructose-1,6-bisphosphatase 1 (Homo sapiens, UniProt P09467, R244A). Briefly: Inhibition of human FBPase R243A mutant expressed in Escherichia coli BL21 (DE3) using FBP as substrate incubated for 5 mins by malachite green dye based spectrophotometry. In short, it runs like this:
as §2

Assay [23] addresses Fructose-1,6-bisphosphatase 1 (Homo sapiens, UniProt P09467, R255A). Briefly: Inhibition of human FBPase R254A mutant expressed in Escherichia coli BL21 (DE3) using FBP as substrate incubated for 5 mins by malachite green dye based spectrophotometry. In short, it runs like this: as §2
The target in assay [24] is Fructose-1,6-bisphosphatase 1 (Homo sapiens, UniProt P09467, Y259A). Description: Inhibition of human FBPase Y258A mutant expressed in Escherichia coli BL21 (DE3) using FBP as substrate incubated for 5 mins by malachite green dye based spectrophotometry. Summed up: as §2
Fructose-1,6-bisphosphatase 1 (Homo sapiens, UniProt P09467, Y259A), sequence (P09467 2-338 Y259A limits assumed): as the sequence (P09467 2-338 C39S limits assumed) above, with S38C, Y258A counted along it

Fructose-1,6-bisphosphatase 1 (Homo sapiens, UniProt P09467, C129S), sequence (P09467 2-338 C129S limits assumed): as the sequence (P09467 2-338 C39S limits assumed) above, with S38C, C128S counted along it
Fructose-1,6-bisphosphatase 1 (Homo sapiens, UniProt P09467, N126A), sequence (P09467 2-338 N126A limits assumed): as the sequence (P09467 2-338 C39S limits assumed) above, with S38C, N125A counted along it
Fructose-1,6-bisphosphatase 1 (Homo sapiens, UniProt P09467, R244A), sequence (P09467 2-338 R244A limits assumed): as the sequence (P09467 2-338 C39S limits assumed) above, with S38C, R243A counted along it
Fructose-1,6-bisphosphatase 1 (Homo sapiens, UniProt P09467, S125A), sequence (P09467 2-338 S125A limits assumed): as the sequence (P09467 2-338 C39S limits assumed) above, with S38C, S124A counted along it
Fructose-1,6-bisphosphatase 1 (Homo sapiens, UniProt P09467, R255A), sequence (P09467 2-338 R255A limits assumed): as the sequence (P09467 2-338 C39S limits assumed) above, with S38C, R254A counted along it
Fructose-1,6-bisphosphatase 1 (Homo sapiens, UniProt P09467, C117S), sequence (P09467 2-338 C117S limits assumed): as the sequence (P09467 2-338 C39S limits assumed) above, with S38C, C116S counted along it
Fructose-1,6-bisphosphatase 1 (Homo sapiens, UniProt P09467, C93S), sequence (P09467 2-338 C93S limits assumed): as the sequence (P09467 2-338 C39S limits assumed) above, with S38C, C92S counted along it

As to `CCOC(=O)C(C)(C)Oc1ccc(F)c(/C=C/[N+](=O)[O-])c1`, the Ratio IC50 in the assay listed under Homo sapiens [1] was 492; in the assay listed under Homo sapiens [3], 1; in the assay listed under Homo sapiens [4] it was 1; in the assay listed under Homo sapiens [5], 1.6; in the assay filed under Homo sapiens [6], above 820; in the assay listed under Homo sapiens [7], 5.9. The Ratio IC50 in the assay listed under Homo sapiens [8] is 1.6; in the assay filed under Homo sapiens [9] it was 1.5; in the assay filed under Homo sapiens [10] it was 39; in the assay filed under Homo sapiens [11], 28; in the assay listed under Homo sapiens [12], 20; in the assay filed under Homo sapiens [13] it was 4.8. The pIC50 in assay [2] is 6.21; in assay [14], below 3.30; in [15], 6.18; in assay [16] it was 6.19; in [17], 6.02; in assay [18], 6.01. For the same molecule, the pIC50 is 5.89 in assay [19]; 4.62 in [20]; below 3.52 in assay [21]; 4.77 in assay [22]; 4.92 in assay [23]; 5.54 in assay [24].
Turning to `O=[N+]([O-])/C=C/c1cccc(F)c1`, the Ratio IC50 in the assay listed under Homo sapiens [1] is above 625; in the assay filed under Homo sapiens [3], 3.8; in the assay filed under Homo sapiens [4], 1.9; in the assay listed under Homo sapiens [5], 3.4; in the assay filed under Homo sapiens [6], above 1010; in the assay filed under Homo sapiens [7], 2.8. In addition, the Ratio IC50 was 2.8 in the assay filed under Homo sapiens [8]; 7.2 in the assay listed under Homo sapiens [9]; 37.8 in the assay filed under Homo sapiens [10]; 6.9 in the assay filed under Homo sapiens [11]; 26 in the assay listed under Homo sapiens [12]; 19 in the assay listed under Homo sapiens [13]. Moreover, the pIC50 in assay [2] was 6.49; in assay [14] it was below 3.46; in [15] it was 5.92; in [16] it was 6.21; in [17] it was 5.96; in assay [18], 6.04. Moreover, the pIC50 in assay [19] is 5.64; in assay [20], 4.92; in assay [21], below 3.70; in assay [22], 5.66; in assay [23], 5.08; in [24], 4.72.
Take `N#Cc1ccc(/C=C/[N+](=O)[O-])cc1`: the Ratio IC50 in the assay filed under Homo sapiens [1] was above 556; in the assay filed under Homo sapiens [3] it was 1.4; in the assay listed under Homo sapiens [4] it was 0.97; in the assay filed under Homo sapiens [5], 0.94; in the assay filed under Homo sapiens [6], above 1000; in the assay filed under Homo sapiens [7], 1.2. In addition, the Ratio IC50 in the assay filed under Homo sapiens [8] came to 1.2; in the assay listed under Homo sapiens [9], 1.7; in the assay listed under Homo sapiens [10] it was 3.8; in the assay listed under Homo sapiens [11], 1.9; in the assay filed under Homo sapiens [12], 10; in the assay listed under Homo sapiens [13], 4.2. The negative-log IC50 (pIC50) in assay [2] was 6.44; in assay [14] it was below 3.46; in [15], 6.31; in [16] it was 6.47; in [17] it was 6.48; in assay [18], 6.36. The pIC50 in [19] was 6.21; in assay [20], 5.85; in assay [21], below 3.70; in assay [22], 6.17; in assay [23] it was 5.44; in assay [24], 5.82.

These data come from ChEMBL document CHEMBL4311987, “Discovery of novel allosteric site and covalent inhibitors of FBPase with potent hypoglycemic effects” (Eur J Med Chem, 2019).
